Results as given in ChEMBL document CHEMBL1649231, “In vitro activities of panduratin A against clinical Staphylococcus strains” (2009).
≈ marks a conversion by molar mass, not a printed value.

Experiments:
Type in all cases: functional
Staphylococcus hominis [1] = assay: Antimicrobial activity against methicillin-resistant coagulase-negative Staphylococcus hominis assessed as susceptible isolates after 24 hrs by broth microdilution method
[2] = tested on: Staphylococcus epidermidis; assay: Antimicrobial activity against methicillin-resistant coagulase-negative Staphylococcus epidermidis assessed as resistant isolates after 24 hrs by broth microdilution method
Staphylococcus simulans [3] = assay: Antimicrobial activity against methicillin-susceptible coagulase-negative Staphylococcus simulans assessed as susceptible isolates after 24 hrs by broth microdilution method
Outline: (§1)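 Clinical isolates from blood, body fluids, pus, sputum or genital secretions, identified conventionally or by Vitek, were tested alongside ATCC 29213 and ATCC 12228 controls. CLSI M7-A6 broth microdilution in Mueller-Hinton broth used twofold dilutions from a 10% DMSO solution and 5 × 10^5 CFU/ml inoculum. Drug-free and uninoculated wells served as controls; incubation was aerobic at 37°C for 24 h. MIC was the lowest concentration with no visible growth.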

Mammaliicoccus sciuri [4] = assay: Antimicrobial activity against methicillin-resistant coagulase-negative Staphylococcus sciuri assessed as resistant isolates after 24 hrs by broth microdilution method
[5] = tested on: Staphylococcus haemolyticus; assay: Antimicrobial activity against methicillin-susceptible coagulase-negative Staphylococcus haemolyticus assessed as susceptible isolates after 24 hrs by broth microdilution method
Mammaliicoccus sciuri [6] = assay: Antimicrobial activity against methicillin-resistant coagulase-negative Staphylococcus sciuri after 24 hrs by broth microdilution method
Outline: (§2)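 Clinical isolates came from blood, body fluids, genital secretions, pus or sputum, identified conventionally or by Vitek. MICs were run by CLSI M7-A6 broth microdilution in Mueller-Hinton broth with 5 × 10^5 CFU/ml inoculum. Agents were twofold serially diluted, starting from 10% DMSO. Drug-free and uninoculated controls were included. Plates were incubated aerobically at 37°C for 24 h; MIC is the lowest concentration giving no visible growth.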

Staphylococcus simulans [7] = assay: Bactericidal activity against methicillin-resistant coagulase-negative Staphylococcus simulans after 24 hrs by plate counting method
Outline: (§3)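 Clinical staphylococcal isolates from patient body fluids, blood, genital secretions, pus or sputum; species by conventional methods or Vitek. Twofold dilutions in Mueller-Hinton broth, inoculum 5 × 10^5 CFU/ml, 37°C aerobic 24 h (CLSI M7-A6 microdilution). About 100 μl from each well without visible growth spread on MHA; 37°C 24 h. MBC = lowest concentration giving no growth on agar.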

Staphylococcus hominis [8] = assay: Antimicrobial activity against methicillin-susceptible coagulase-negative Staphylococcus hominis after 24 hrs by broth microdilution method; outline: as §2
[9] = tested on: Staphylococcus haemolyticus; assay: Bactericidal activity against methicillin-susceptible coagulase-negative Staphylococcus haemolyticus after 24 hrs by plate counting method; outline: as §3
Staphylococcus hominis [10] = assay: Bactericidal activity against methicillin-susceptible coagulase-negative Staphylococcus hominis after 24 hrs by plate counting method; outline: as §3
[11] = tested on: Staphylococcus haemolyticus; assay: Antimicrobial activity against methicillin-resistant coagulase-negative Staphylococcus haemolyticus assessed as susceptible isolates after 24 hrs by broth microdilution method
Staphylococcus aureus [12] = assay: Bactericidal activity against methicillin-susceptible Staphylococcus aureus after 24 hrs by plate counting method; outline: as §3
Staphylococcus hominis [13] = assay: Antimicrobial activity against methicillin-resistant coagulase-negative Staphylococcus hominis assessed as resistant isolates after 24 hrs by broth microdilution method
[14] = tested on: Staphylococcus epidermidis; assay: Antimicrobial activity against methicillin-resistant coagulase-negative Staphylococcus epidermidis after 24 hrs by broth microdilution method; outline: as §2
Mammaliicoccus sciuri [15] = assay: Bactericidal activity against methicillin-susceptible coagulase-negative Staphylococcus sciuri after 24 hrs by plate counting method; outline: as §3
Staphylococcus aureus [16] = assay: Antimicrobial activity against methicillin-resistant Staphylococcus aureus assessed as susceptible isolates after 24 hrs by broth microdilution method
Staphylococcus aureus [17] = assay: Antimicrobial activity against methicillin-susceptible Staphylococcus aureus assessed as resistant isolates after 24 hrs by broth microdilution method
[18] = tested on: Staphylococcus epidermidis; assay: Bactericidal activity against methicillin-susceptible coagulase-negative Staphylococcus epidermidis after 24 hrs by plate counting method; outline: as §3
[19] = tested on: Staphylococcus epidermidis; assay: Antimicrobial activity against methicillin-susceptible coagulase-negative Staphylococcus epidermidis assessed as resistant isolates after 24 hrs by broth microdilution method
Staphylococcus simulans [20] = assay: Antimicrobial activity against methicillin-resistant coagulase-negative Staphylococcus simulans after 24 hrs by broth microdilution method; outline: as §2
Staphylococcus hominis [21] = assay: Bactericidal activity against methicillin-resistant coagulase-negative Staphylococcus hominis after 24 hrs by plate counting method
[22] = tested on: Staphylococcus haemolyticus; assay: Antimicrobial activity against methicillin-susceptible coagulase-negative Staphylococcus haemolyticus after 24 hrs by broth microdilution method; outline: as §2
[23] = tested on: Staphylococcus haemolyticus; assay: Antimicrobial activity against methicillin-resistant coagulase-negative Staphylococcus haemolyticus assessed as resistant isolates after 24 hrs by broth microdilution method
Staphylococcus simulans [24] = assay: Bactericidal activity against methicillin-susceptible coagulase-negative Staphylococcus simulans after 24 hrs by plate counting method; outline: as §3
Staphylococcus hominis [25] = assay: Antimicrobial activity against methicillin-susceptible coagulase-negative Staphylococcus hominis assessed as resistant isolates after 24 hrs by broth microdilution method
Staphylococcus simulans [26] = assay: Antimicrobial activity against methicillin-susceptible coagulase-negative Staphylococcus simulans after 24 hrs by broth microdilution method; outline: as §2
[27] = tested on: Staphylococcus epidermidis; assay: Antimicrobial activity against methicillin-susceptible coagulase-negative Staphylococcus epidermidis after 24 hrs by broth microdilution method; outline: as §2
Staphylococcus aureus [28] = assay: Bactericidal activity against methicillin-resistant Staphylococcus aureus after 24 hrs by plate counting method
[29] = tested on: Staphylococcus haemolyticus; assay: Antimicrobial activity against methicillin-susceptible coagulase-negative Staphylococcus haemolyticus assessed as resistant isolates after 24 hrs by broth microdilution method
Mammaliicoccus sciuri [30] = assay: Bactericidal activity against methicillin-resistant coagulase-negative Staphylococcus sciuri after 24 hrs by plate counting method; outline: as §3
Staphylococcus hominis [31] = assay: Antimicrobial activity against methicillin-resistant coagulase-negative Staphylococcus hominis after 24 hrs by broth microdilution method; outline: as §2
Staphylococcus aureus [32] = assay: Antimicrobial activity against methicillin-resistant Staphylococcus aureus assessed as resistant isolates after 24 hrs by broth microdilution method
[33] = tested on: Staphylococcus epidermidis; assay: Antimicrobial activity against methicillin-resistant coagulase-negative Staphylococcus epidermidis assessed as susceptible isolates after 24 hrs by broth microdilution method
Mammaliicoccus sciuri [34] = assay: Antimicrobial activity against methicillin-susceptible coagulase-negative Staphylococcus sciuri assessed as resistant isolates after 24 hrs by broth microdilution method
Staphylococcus hominis [35] = assay: Antimicrobial activity against methicillin-susceptible coagulase-negative Staphylococcus hominis assessed as susceptible isolates after 24 hrs by broth microdilution method
Staphylococcus aureus [36] = assay: Antimicrobial activity against methicillin-susceptible Staphylococcus aureus after 24 hrs by broth microdilution method; outline: as §2
[37] = tested on: Staphylococcus haemolyticus; assay: Antimicrobial activity against methicillin-resistant coagulase-negative Staphylococcus haemolyticus after 24 hrs by broth microdilution method; outline: as §2
Staphylococcus aureus [38] = assay: Antimicrobial activity against methicillin-resistant Staphylococcus aureus after 24 hrs by broth microdilution method; outline: as §2
[39] = tested on: Staphylococcus epidermidis; assay: Antimicrobial activity against methicillin-susceptible coagulase-negative Staphylococcus epidermidis assessed as susceptible isolates after 24 hrs by broth microdilution method
Mammaliicoccus sciuri [40] = assay: Antimicrobial activity against methicillin-susceptible coagulase-negative Staphylococcus sciuri assessed as susceptible isolates after 24 hrs by broth microdilution method; outline: as §1
Staphylococcus aureus [41] = assay: Antimicrobial activity against methicillin-susceptible Staphylococcus aureus assessed as susceptible isolates after 24 hrs by broth microdilution method
Mammaliicoccus sciuri [42] = assay: Antimicrobial activity against methicillin-susceptible coagulase-negative Staphylococcus sciuri after 24 hrs by broth microdilution method; outline: as §2
Staphylococcus simulans [43] = assay: Antimicrobial activity against methicillin-resistant coagulase-negative Staphylococcus simulans assessed as resistant isolates after 24 hrs by broth microdilution method
[44] = tested on: Staphylococcus haemolyticus; assay: Bactericidal activity against methicillin-resistant coagulase-negative Staphylococcus haemolyticus after 24 hrs by plate counting method
[45] = tested on: Staphylococcus epidermidis; assay: Bactericidal activity against methicillin-resistant coagulase-negative Staphylococcus epidermidis after 24 hrs by plate counting method
[46] = Staphylococcus haemolyticus, 24 h
[47] = Staphylococcus epidermidis, 24 h

## Cc1onc(-c2ccccc2)c1C(=O)N[C@@H]1C(=O)N2[C@@H]1SC(C)(C)[C@@H]2C(=O)O [OXACILLIN]
Staphylococcus hominis [1]
  Activity: 26%
[2]
  Activity: 74%
Staphylococcus simulans [3]
  Activity: 96%
Mammaliicoccus sciuri [4]
  Activity: 74%
[5]
  Activity: 96%
Mammaliicoccus sciuri [6]
  MIC50: 64 µg/mL (≈ 159 µM)
  MIC90: 64 µg/mL (≈ 159 µM)
Staphylococcus simulans [7]
  MBC90: 256 µg/mL (≈ 638 µM)
Staphylococcus simulans [7]; Staphylococcus simulans, 24 h
  MBC: 1 µg/mL (≈ 2.49 µM)
Staphylococcus hominis [8]
  MIC: 0.125 µg/mL (≈ 0.311 µM)
  MIC50: 0.125 µg/mL (≈ 0.311 µM)
  MIC90: 0.5 µg/mL (≈ 1.25 µM)
[9]
  MBC50: 2 µg/mL (≈ 4.98 µM)
  MBC90: 8 µg/mL (≈ 19.9 µM)
[9]; [46]
  MBC: 0.25 µg/mL (≈ 0.623 µM)
Staphylococcus hominis [10]
  MBC50: 2 µg/mL (≈ 4.98 µM)
  MBC90: 8 µg/mL (≈ 19.9 µM)
Staphylococcus hominis [10]; Staphylococcus hominis, 24 h
  MBC: 0.25 µg/mL (≈ 0.623 µM)
[11]
  Activity: 26%
Staphylococcus aureus [12]
  MBC50: 16 µg/mL (≈ 39.9 µM)
  MBC90: 64 µg/mL (≈ 159 µM)
Staphylococcus aureus [12]; Staphylococcus aureus, 24 h
  MBC: 1 µg/mL (≈ 2.49 µM)
Staphylococcus hominis [13]
  Activity: 74%
[14]
  MIC50: 64 µg/mL (≈ 159 µM)
  MIC90: 64 µg/mL (≈ 159 µM)
Mammaliicoccus sciuri [15]
  MBC50: 2 µg/mL (≈ 4.98 µM)
  MBC90: 8 µg/mL (≈ 19.9 µM)
Mammaliicoccus sciuri [15]; Mammaliicoccus sciuri, 24 h
  MBC: 0.25 µg/mL (≈ 0.623 µM)
Staphylococcus aureus [16]
  Activity: 0%
Staphylococcus aureus [17]
  Activity: 11%
[18]
  MBC50: 2 µg/mL (≈ 4.98 µM)
  MBC90: 8 µg/mL (≈ 19.9 µM)
[18]; [47]
  MBC: 0.25 µg/mL (≈ 0.623 µM)
[19]
  Activity: 4%
Staphylococcus simulans [20]
  MIC50: 64 µg/mL (≈ 159 µM)
  MIC90: 64 µg/mL (≈ 159 µM)
Staphylococcus hominis [21]
  MBC90: 256 µg/mL (≈ 638 µM)
Staphylococcus hominis [21]; Staphylococcus hominis, 24 h
  MBC: 1 µg/mL (≈ 2.49 µM)
[22]
  MIC: 0.125 µg/mL (≈ 0.311 µM)
  MIC50: 0.125 µg/mL (≈ 0.311 µM)
  MIC90: 0.5 µg/mL (≈ 1.25 µM)
[23]
  Activity: 74%
Staphylococcus simulans [24]
  MBC50: 2 µg/mL (≈ 4.98 µM)
  MBC90: 8 µg/mL (≈ 19.9 µM)
Staphylococcus simulans [24]; Staphylococcus simulans, 24 h
  MBC: 0.25 µg/mL (≈ 0.623 µM)
Staphylococcus hominis [25]
  Activity: 4%
Staphylococcus simulans [26]
  MIC: 0.125 µg/mL (≈ 0.311 µM)
  MIC50: 0.125 µg/mL (≈ 0.311 µM)
  MIC90: 0.5 µg/mL (≈ 1.25 µM)
[27]
  MIC: 0.125 µg/mL (≈ 0.311 µM)
  MIC50: 0.125 µg/mL (≈ 0.311 µM)
  MIC90: 0.5 µg/mL (≈ 1.25 µM)
Staphylococcus aureus [28]
  MBC50: 256 µg/mL (≈ 638 µM)
  MBC90: 512 µg/mL (≈ 1280 µM)
Staphylococcus aureus [28]; Staphylococcus aureus, 24 h
  MBC: 256 µg/mL (≈ 638 µM)
[29]
  Activity: 4%
Mammaliicoccus sciuri [30]
  MBC90: 256 µg/mL (≈ 638 µM)
Mammaliicoccus sciuri [30]; Mammaliicoccus sciuri, 24 h
  MBC: 1 µg/mL (≈ 2.49 µM)
Staphylococcus hominis [31]
  MIC50: 64 µg/mL (≈ 159 µM)
  MIC90: 64 µg/mL (≈ 159 µM)
Staphylococcus aureus [32]
  Activity: 100%
[33]
  Activity: 26%
Mammaliicoccus sciuri [34]
  Activity: 4%
Staphylococcus hominis [35]
  Activity: 96%
Staphylococcus aureus [36]
  MIC: 0.125 µg/mL (≈ 0.311 µM)
  MIC50: 0.125 µg/mL (≈ 0.311 µM)
  MIC90: 1 µg/mL (≈ 2.49 µM)
[37]
  MIC50: 64 µg/mL (≈ 159 µM)
  MIC90: 64 µg/mL (≈ 159 µM)
Staphylococcus aureus [38]
  MIC50: 64 µg/mL (≈ 159 µM)
  MIC90: 64 µg/mL (≈ 159 µM)
[39]
  Activity: 96%
Mammaliicoccus sciuri [40]
  Activity: 96%
Staphylococcus aureus [41]
  Activity: 89%
Mammaliicoccus sciuri [42]
  MIC: 0.125 µg/mL (≈ 0.311 µM)
  MIC50: 0.125 µg/mL (≈ 0.311 µM)
  MIC90: 0.5 µg/mL (≈ 1.25 µM)
Staphylococcus simulans [43]
  Activity: 74%
[44]
  MBC90: 256 µg/mL (≈ 638 µM)
[44]; [46]
  MBC: 1 µg/mL (≈ 2.49 µM)
[45]
  MBC90: 256 µg/mL (≈ 638 µM)
[45]; [47]
  MBC: 1 µg/mL (≈ 2.49 µM)
